ChEMBL document CHEMBL1153592, “1,8-Naphthyridine-3-carboxamide derivatives with anticancer and anti-inflammatory activity” (Eur J Med Chem, 2009)
Active and inactive are the calls of the source. The calls are words filed in the database; no cut-off is given here.

How the values were obtained:
MIA PaCa-2 [1] = assay: Cytotoxicity against human MIAPaCa2 cells at 10 uM after 72 hrs by MTT assay; format: functional, cell-based
Method in brief: (§1)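 Three-day MTT screen with 5000–10,000 cells/well and 72 h compound exposure at the top screening concentration. After 3 h of MTT uptake, lysis with 10% SDS–0.01 N HCl, then A540 read after 1 h. % cytotoxicity = (1 − X/R1)×100, where X is treated minus blank absorbance and R1 is untreated control absorbance.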

K562 [2] = assay: Cytotoxicity against human K562 cells at 10 uM after 72 hrs by MTT assay; format: functional, cell-based; method in brief: as §1
[3] = Cytotoxicity against mouse NIH/3T3 cells at 10 uM after 72 hrs by MTT assay; format: cell-based; settings: nih3t3, 72 h; method in brief: as §1
ECV-304 [4] = assay: Cytotoxicity against human ECV304 cells at 10 uM after 72 hrs by MTT assay; format: functional, cell-based; method in brief: as §1
A549 [5] = assay: Cytotoxicity against human A549 cells at 10 uM after 72 hrs by MTT assay; format: functional, cell-based; method in brief: as §1
DU-145 [6] = assay: Cytotoxicity against human DU145 cells at 10 uM after 72 hrs by MTT assay; format: functional, cell-based; method in brief: as §1
PA-1 [7] = assay: Cytotoxicity against human PA1 cells at 10 uM after 72 hrs by MTT assay; format: functional, cell-based; method in brief: as §1
KB [8] = assay: Cytotoxicity against human KB cells at 10 uM after 72 hrs by MTT assay; format: functional, cell-based; method in brief: as §1
SW-620 [9] = assay: Cytotoxicity against human SW620 cells at 10 uM after 72 hrs by MTT assay; format: functional, cell-based; method in brief: as §1
HBL-100 [10] = assay: Cytotoxicity against human HBL100 cells at 10 uM after 72 hrs by MTT assay; format: functional, cell-based; method in brief: as §1
HBL-100 [11] = assay: Cytotoxicity against human HBL100 cells after 72 hrs by MTT assay; format: functional, cell-based; settings: HBL-100, 72 h
[12] = Antiinflammatory activity in C57BL/6 mouse DC assessed as inhibition of LPS-induced IL1-beta production at 1 ug/ml after 24 hrs by ELISA; format: functional
Method in brief: (§2)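 Dendritic cells grown from femoral bone marrow of 8–12-week-old C57BL/6 mice in RPMI-1640 with 10% FBS and 20 ng/ml rmGM-CSF at 37 °C, 5% CO2. Day-6 immature DCs were stimulated with 10 ng/ml LPS plus compound for 24 h. Supernatant cytokine/chemokine measured by ELISA (pg/ml); % change = (B−A)/A×100, versus LPS-stimulated DCs alone.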

PA-1 [13] = assay: Cytotoxicity against human PA1 cells after 72 hrs by MTT assay; format: functional, cell-based; settings: PA-1, 72 h
[14] = Antiinflammatory activity in C57BL/6 mouse DC assessed as inhibition of LPS-induced IL-6 production at 0.1 ug/ml after 24 hrs by ELISA; format: functional; method in brief: as §2
SW-620 [15] = assay: Cytotoxicity against human SW620 cells after 72 hrs by MTT assay; format: functional, cell-based; settings: SW-620, 72 h
K562 [16] = assay: Cytotoxicity against human K562 cells after 72 hrs by MTT assay; format: functional, cell-based; settings: K562, 72 h
[17] = Antiinflammatory activity in C57BL/6 mouse DC assessed as inhibition of LPS-induced IL1-beta production at 0.1 ug/ml after 24 hrs by ELISA; format: functional; method in brief: as §2
KB [18] = assay: Cytotoxicity against human KB cells after 72 hrs by MTT assay; format: functional, cell-based
[19] = Antiinflammatory activity in C57BL/6 mouse DC assessed as inhibition of LPS-induced IL-6 production at 1 ug/ml after 24 hrs by ELISA; format: functional; method in brief: as §2
DU-145 [20] = assay: Cytotoxicity against human DU145 cells after 72 hrs by MTT assay; format: functional, cell-based; settings: DU-145, 72 h
A549 [21] = assay: Cytotoxicity against human A549 cells after 72 hrs by MTT assay; format: functional, cell-based; settings: A549, 72 h
ECV-304 [22] = assay: Cytotoxicity against human ECV304 cells after 72 hrs by MTT assay; format: functional, cell-based; settings: Homo sapiens, ECV-304, 72 h; read-out: IC50
MIA PaCa-2 [23] = assay: Cytotoxicity against human MIAPaCa2 cells after 72 hrs by MTT assay; format: functional, cell-based; settings: MIA PaCa-2, 72 h
[24] = Cytotoxicity against mouse NIH/3T3 cells after 72 hrs by MTT assay; format: cell-based, NIH3T3
[25] = Mus musculus, NIH3T3, 72 h, read-out: IC50

Compound	Activity (MIA PaCa-2 [1])	Activity (K562 [2])	Activity [3]	Activity (ECV-304 [4])	Activity (A549 [5])	Activity (DU-145 [6])	Activity (PA-1 [7])	Activity (KB [8])	Activity (SW-620 [9])	Activity (HBL-100 [10])	IC50 (HBL-100 [11])	inhibition (INH) [12]	IC50 (PA-1 [13])	IC50 (SW-620 [15])	IC50 (K562 [16])	IC50 (KB [18])	IC50 (DU-145 [20])	IC50 (A549 [21])	IC50 (ECV-304 [22])	IC50 (MIA PaCa-2 [23])	further results
C#CCn1cc(C(=O)NC(C(=O)NC2CCCCC2)c2ccccc2)c(=O)c2cccnc21 (stereo unspecified)	inactive	inactive	Not Active	inactive	inactive	inactive	inactive	inactive	inactive	inactive	–	–	–	–	–	–	–	–	–	–	–
C#CCn1cc(C(=O)NC(C(=O)NC2CCCC2)c2ccccc2)c(=O)c2ccc(Cl)nc21 (stereo unspecified)	inactive	inactive	Not Active	inactive	inactive	inactive	inactive	inactive	inactive	inactive	–	–	–	–	–	–	–	–	–	–	–
C#CCn1cc(C(=O)NC(C(=O)Nc2ccccc2)c2ccccc2)c(=O)c2ccc(Cl)nc21 (stereo unspecified)	–	–	–	–	–	–	–	–	–	–	7.8 µM	86.3%	> 10 µM	2.2 µM	3.3 µM	2.1 µM	1.7 µM	> 10 µM	> 10 µM	9.7 µM	inhibition (INH) [14]: 76.5%; inhibition (INH) [17]: 82%; inhibition (INH) [19]: 91.7%; IC50 ([24]; nih3t3): Not Active
C#CCn1cc(C(=O)NC(CC(=O)Nc2ccccn2)c2ccccc2)c(=O)c2cc(F)c(Cl)nc21 (stereo unspecified)	–	–	–	–	–	–	–	–	–	–	> 10 µM	109.6%	> 10 µM	2.3 µM	> 10 µM	2.3 µM	2.1 µM	> 10 µM	> 10 µM	> 10 µM	inhibition (INH) [14]: 75.5%; inhibition (INH) [17]: 83.4%; inhibition (INH) [19]: 99.1%; IC50 [24, 25]: 4.2 µM
C#CCn1cc(C(=O)NC(C(=O)NC2CCCC2)c2ccccc2)c(=O)c2cc(F)c(Cl)nc21 (stereo unspecified)	–	–	–	–	–	–	–	–	–	–	5.1 µM	–	1.8 µM	3.4 µM	5.9 µM	3.5 µM	3.2 µM	> 10 µM	3.2 µM	1.7 µM	IC50 [24, 25]: 0.4 µM
C#CCn1cc(C(=O)NC(C(=O)Nc2ccccc2)c2ccccc2)c(=O)c2cc(F)c(N3CCCC3)nc21 (stereo unspecified)	inactive	inactive	Not Active	inactive	inactive	inactive	inactive	inactive	inactive	inactive	–	–	–	–	–	–	–	–	–	–	–
C#CCn1cc(C(=O)NC(CC(=O)NC2CCCCC2)c2ccccc2)c(=O)c2cccnc21 (stereo unspecified)	inactive	inactive	Not Active	inactive	inactive	inactive	inactive	inactive	inactive	inactive	–	–	–	–	–	–	–	–	–	–	–
C#CCn1cc(C(=O)NC(C(=O)Nc2ccccc2)c2ccccc2)c(=O)c2cccnc21 (stereo unspecified)	–	–	–	–	–	–	–	–	–	–	> 10 µM	64.6%	8.9 µM	> 10 µM	> 10 µM	3 µM	8.8 µM	> 10 µM	> 10 µM	> 10 µM	inhibition (INH) [14]: 79.3%; inhibition (INH) [17]: 39.9%; inhibition (INH) [19]: 79.3%; IC50 ([24]; nih3t3): Not Active
C#CCn1cc(C(=O)NC(CC(=O)Nc2ccccn2)c2ccccc2)c(=O)c2ccc(Cl)nc21 (stereo unspecified)	–	–	–	–	–	–	–	–	–	–	> 10 µM	82%	1.7 µM	2.9 µM	5.9 µM	5.2 µM	4.9 µM	> 10 µM	> 10 µM	> 10 µM	inhibition (INH) [14]: 78.2%; inhibition (INH) [17]: 57.3%; inhibition (INH) [19]: 82.9%; IC50 ([24]; nih3t3): Not Active
